Measurements taken from ChEMBL document CHEMBL1127351, “Technetium-99m N,N'-bis(2-mercapto-2-methylpropyl)-2-aminobenzylamine: technetium-99m complexes of a novel bis(aminoethanethiol) ligand” (J Med Chem, 1994).
One block for each substance: values may come before it.

Columns and labels:
Rattus norvegicus [1] = species: Rattus norvegicus; test: Biodistribution of compound was tested in rat kidney at 60 min; type: ADME, organism-based; conditions: in vivo, 1 h
In short: (§1)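 Male Sprague-Dawley rats (200–300 g) under ether anesthesia got an iv injection of 0.2 mL saline containing the 99mTc complex (2–5 μCi). At set times, blood was drawn by cardiac puncture and rats were killed by cardiectomy. Organs were excised, weighed and gamma-counted. % dose/organ was taken against diluted injected-dose standards. Values are the mean of three rats ± SEM.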

Rattus norvegicus [2] = species: Rattus norvegicus; test: Biodistribution of compound was tested in rat heart at 15 min; type: ADME, organism-based; conditions: in vivo, 0.25 h; in short: as §1
Rattus norvegicus [3] = species: Rattus norvegicus; test: Biodistribution of compound was tested in rat brain at 60 min; type: ADME, organism-based; conditions: in vivo, 1 h; in short: as §1
Rattus norvegicus [4] = species: Rattus norvegicus; test: Biodistribution of compound was tested in rat spleen at 2 min; type: ADME, organism-based; conditions: in vivo; in short: as §1
Rattus norvegicus [5] = species: Rattus norvegicus; test: Biodistribution of compound was tested in rat brain at 2 min; type: ADME, organism-based; conditions: in vivo; in short: as §1
Rattus norvegicus [6] = species: Rattus norvegicus; test: Biodistribution of compound was tested in rat spleen at 15 min; type: ADME, organism-based; conditions: in vivo, 0.25 h; in short: as §1
Rattus norvegicus [7] = species: Rattus norvegicus; test: Biodistribution of compound was tested in rat muscle at 15 min; type: ADME, organism-based, Muscle tissue; conditions: in vivo, 0.25 h; in short: as §1
Rattus norvegicus [8] = species: Rattus norvegicus; test: Biodistribution of compound was tested in rat brain at 15 min; type: ADME, organism-based; conditions: in vivo, 0.25 h; in short: as §1
Rattus norvegicus [9] = species: Rattus norvegicus; test: Biodistribution of compound was tested in rat spleen at 60 min; type: ADME, organism-based; conditions: in vivo, 1 h; in short: as §1
Rattus norvegicus [10] = species: Rattus norvegicus; test: Biodistribution of compound was tested in rat liver at 15 min; type: ADME, organism-based; conditions: in vivo, 0.25 h; in short: as §1
Rattus norvegicus [11] = species: Rattus norvegicus; test: Biodistribution of compound was tested in rat blood at 2 min; type: ADME, organism-based; conditions: in vivo; in short: as §1
Rattus norvegicus [12] = species: Rattus norvegicus; test: Biodistribution of compound was tested in rat skin at 2 min; type: ADME, organism-based, Zone of skin; conditions: in vivo; in short: as §1
Rattus norvegicus [13] = species: Rattus norvegicus; test: Biodistribution of compound was tested in rat blood at 60 min; type: ADME, organism-based; conditions: in vivo, 1 h; in short: as §1
Rattus norvegicus [14] = species: Rattus norvegicus; test: Biodistribution of compound was tested in rat lung at 15 min; type: ADME, organism-based; conditions: in vivo, 0.25 h; in short: as §1
Rattus norvegicus [15] = species: Rattus norvegicus; test: Biodistribution of compound was tested in rat muscle at 60 min; type: ADME, organism-based, Muscle tissue; conditions: in vivo, 1 h; in short: as §1
Rattus norvegicus [16] = species: Rattus norvegicus; test: Biodistribution of compound was tested in rat heart at 60 min; type: ADME, organism-based; conditions: in vivo, 1 h; in short: as §1
Rattus norvegicus [17] = species: Rattus norvegicus; test: Biodistribution of compound was tested in rat skin at 60 min; type: ADME, organism-based, Zone of skin; conditions: in vivo, 1 h; in short: as §1
Rattus norvegicus [18] = species: Rattus norvegicus; test: Biodistribution of compound was tested in rat liver at 2 min; type: ADME, organism-based; conditions: in vivo; in short: as §1
Rattus norvegicus [19] = species: Rattus norvegicus; test: Biodistribution of compound was tested in rat lung at 2 min; type: ADME, organism-based; conditions: in vivo; in short: as §1
Rattus norvegicus [20] = species: Rattus norvegicus; test: Biodistribution of compound was tested in rat blood at 15 min; type: ADME, organism-based; conditions: in vivo, 0.25 h; in short: as §1
Rattus norvegicus [21] = species: Rattus norvegicus; test: Biodistribution of compound was tested in rat heart at 2 min; type: ADME, organism-based; conditions: in vivo; in short: as §1
Rattus norvegicus [22] = species: Rattus norvegicus; test: Biodistribution of compound was tested in rat kidney at 15 min; type: ADME, organism-based; conditions: in vivo, 0.25 h; in short: as §1
Rattus norvegicus [23] = species: Rattus norvegicus; test: Biodistribution of compound was tested in rat muscle at 2 min; type: ADME, organism-based, Muscle tissue; conditions: in vivo; in short: as §1
Rattus norvegicus [24] = species: Rattus norvegicus; test: Biodistribution of compound was tested in rat kidney at 2 min; type: ADME, organism-based; conditions: in vivo; in short: as §1
Rattus norvegicus [25] = species: Rattus norvegicus; test: Biodistribution of compound was tested in rat skin at 15 min; type: ADME, organism-based, Zone of skin; conditions: in vivo, 0.25 h; in short: as §1
Rattus norvegicus [26] = species: Rattus norvegicus; test: Biodistribution of compound was tested in rat liver at 60 min; type: ADME, organism-based; conditions: in vivo, 1 h; in short: as §1
Rattus norvegicus [27] = species: Rattus norvegicus; test: Biodistribution of compound was tested in rat lung at 60 min; type: ADME, organism-based; conditions: in vivo, 1 h; in short: as §1
Rattus norvegicus [28] = species: Rattus norvegicus; test: Biodistribution of compound was tested in rat kidney at 30 min; type: ADME, organism-based; conditions: in vivo, 0.5 h; in short: as §1
Rattus norvegicus [29] = species: Rattus norvegicus; test: Biodistribution of compound was tested in rat muscle at 30 min; type: ADME, organism-based, Muscle tissue; conditions: in vivo, 0.5 h; in short: as §1
Rattus norvegicus [30] = species: Rattus norvegicus; test: Biodistribution of compound was tested in rat liver at 30 min; type: ADME, organism-based; conditions: in vivo, 0.5 h; in short: as §1
Rattus norvegicus [31] = species: Rattus norvegicus; test: Biodistribution of compound was tested in rat lung at 30 min; type: ADME, organism-based; conditions: in vivo, 0.5 h; in short: as §1
Rattus norvegicus [32] = species: Rattus norvegicus; test: Biodistribution of compound was tested in rat skin at 30 min; type: ADME, organism-based, Zone of skin; conditions: in vivo, 0.5 h; in short: as §1
Rattus norvegicus [33] = species: Rattus norvegicus; test: Biodistribution of compound was tested in rat blood at 30 min; type: ADME, organism-based; conditions: in vivo, 0.5 h; in short: as §1
Rattus norvegicus [34] = species: Rattus norvegicus; test: Biodistribution of compound was tested in rat heart at 30 min; type: ADME, organism-based; conditions: in vivo, 0.5 h; in short: as §1
Rattus norvegicus [35] = species: Rattus norvegicus; test: Biodistribution of compound was tested in rat spleen at 30 min; type: ADME, organism-based; conditions: in vivo, 0.5 h; in short: as §1
Rattus norvegicus [36] = species: Rattus norvegicus; test: Biodistribution of compound was tested in rat brain at 30 min; type: ADME, organism-based; conditions: in vivo, 0.5 h; in short: as §1

- Dose/organ (Rattus norvegicus [1]): 0.93%
- Dose/organ (Rattus norvegicus [2]): 0.53%
- Dose/organ (Rattus norvegicus [3]): 0.21%
- Dose/organ (Rattus norvegicus [4]): 0.64%
- Dose/organ (Rattus norvegicus [5]): 1.54%
- Dose/organ (Rattus norvegicus [6]): 0.72%
- Dose/organ (Rattus norvegicus [7]): 16.5%
- Dose/organ (Rattus norvegicus [8]): 0.72%
- Dose/organ (Rattus norvegicus [9]): 0.68%
- Dose/organ (Rattus norvegicus [10]): 26.5%
- Dose/organ (Rattus norvegicus [11]): 4.37%
- Dose/organ (Rattus norvegicus [12]): 13.48%
- Dose/organ (Rattus norvegicus [13]): 1.27%
- Dose/organ (Rattus norvegicus [14]): 0.91%
- Dose/organ (Rattus norvegicus [15]): 20.08%
- Dose/organ (Rattus norvegicus [16]): 0.28%
- Dose/organ (Rattus norvegicus [17]): 16.5%
- Dose/organ (Rattus norvegicus [18]): 23.58%
- Dose/organ (Rattus norvegicus [19]): 1.79%
- Dose/organ (Rattus norvegicus [20]): 2%
- Dose/organ (Rattus norvegicus [21]): 1.28%
- Dose/organ (Rattus norvegicus [22]): 1.54%
- Dose/organ (Rattus norvegicus [23]): 20.77%
- Dose/organ (Rattus norvegicus [24]): 3.58%
- Dose/organ (Rattus norvegicus [25]): 10.45%
- Dose/organ (Rattus norvegicus [26]): 20.75%
- Dose/organ (Rattus norvegicus [27]): 0.5%
Substance: technicium complex

- Dose/organ (Rattus norvegicus [4]): 0.68%
- Dose/organ (Rattus norvegicus [5]): 1.07%
- Dose/organ (Rattus norvegicus [28]): 1.33%
- Dose/organ (Rattus norvegicus [11]): 8.12%
- Dose/organ (Rattus norvegicus [12]): 3.94%
- Dose/organ (Rattus norvegicus [29]): 13.52%
- Dose/organ (Rattus norvegicus [30]): 22.65%
- Dose/organ (Rattus norvegicus [31]): 1.98%
- Dose/organ (Rattus norvegicus [18]): 22.76%
- Dose/organ (Rattus norvegicus [32]): 11.94%
- Dose/organ (Rattus norvegicus [33]): 3.22%
- Dose/organ (Rattus norvegicus [34]): 0.24%
- Dose/organ (Rattus norvegicus [19]): 4.47%
- Dose/organ (Rattus norvegicus [21]): 1.15%
- Dose/organ (Rattus norvegicus [35]): 0.3%
- Dose/organ (Rattus norvegicus [23]): 10.24%
- Dose/organ (Rattus norvegicus [24]): 3.3%
- Dose/organ (Rattus norvegicus [36]): 0.28%
Substance: tecnicium complex
